Two compounds from ChEMBL document CHEMBL1212900, “Falcipain inhibitors: optimization studies of the 2-pyrimidinecarbonitrile lead series” (J Med Chem, 2010) can be followed below.

The structures appear in SMILES notation.

Assay [1] in a line: Inhibition of Plasmodium falciparum falcipain-2 expressed in Escherichia coli. In a few lines: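 Recombinant E. coli-expressed, refolded enzyme at 0.25 nM in 100 mM sodium acetate pH 5.5, 500 μM CHAPS, 10 mM DTT, DMSO ≤1%. Substrate H-D-Val-Leu-Arg-AFC at 30 μM final. Inhibitor dilutions mixed with substrate, enzyme added last; fluorescence followed 1 h at room temperature. IC50 from percent activity versus concentration.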

Assay [2] is described as follows: Inhibition of Plasmodium falciparum falcipain-3 expressed in Escherichia coli. In a few lines: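 Refolded recombinant enzyme from E. coli, 2 nM, in 100 mM sodium acetate pH 5.5 with 500 μM CHAPS and 10 mM DTT, DMSO up to 1%. H-D-Val-Leu-Arg-AFC at 150 μM final. Reaction started by enzyme addition; fluorescence monitored 1 h at room temperature. IC50 derived from percent activity plotted against inhibitor concentration.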

In assay [3] the test system is Plasmodium falciparum. The assay is described as follows: Antiplasmodial activity against Plasmodium falciparum W2 after 48 hrs. The class given is functional, organism-based. The conditions noted are these: W2, 48 h. In a few lines:
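W2 P. falciparum grown in human erythrocytes, 2% hematocrit, RPMI with 10% human serum or 0.5% AlbuMAX II; sorbitol-synchronized. Serial dilutions from DMSO stocks added at ring stage for 48 h, medium and drug renewed at 24 h. Cells fixed in 1% formaldehyde, stained with YOYO-1, parasitemia counted by flow cytometry; IC50 from percent parasitemia versus untreated controls.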

Take `CC1OCCC1CN(NC(=O)c1ccc(CN2CCN(C)CC2)cc1)c1nc(C#N)ncc1Br` (stereo unspecified): the IC50 in assay [1] came to 2 nM; in assay [2], 75 nM; in assay [3], 193 nM.

Consider `CC(C)CN(NC(=O)c1cncc(-c2ccc(CN3CCN(C)CC3)cc2)c1)c1nc(C#N)ncc1Br`, for which the half-inhibitory concentration (IC50) in assay [1] was under 0.5 nM; in assay [2], under 3 nM; in assay [3], 1 nM.
